Hits are enriched below; roughly 1.4% of the tested compounds scored in any of these assays.
CAL PDZ FP-1: inhibitors of human CAL PDZ peptide binding; Q9HD26; purified CAL PDZ, TMR-peptide fluorescence polarization, 1 h; inhibition, % at 24.9 µM; 0.92% of 300,000 active; AID 602252;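 active means mean inhibition of at least 30% with at least half of replicates also reaching 30%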;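 further: 0% = DMSO neutral control and 100% = excess unlabeled competitor peptide PRC23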
DDE Tn7 FP inh: disrupts Tn7 cyclic peptide binding to fibrin D-Dimer-E complex; P02675; FP displacement of FITC-Tn7 peptide from fibrin DD(E); 0% = median of compound wells per plate; inhibition, % at 8.3 µM; 0.13% of 370,000 active; AID 720508;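 active means inhibition above the mean of compounds falling within the control limits plus 3 SD of them, cut at about 14% in these data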;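 further: 0% = plate median of compound wells and 100% = 10 µM Aha-Tn7 peptide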
Target sequence (P02675 whole entry, looked up): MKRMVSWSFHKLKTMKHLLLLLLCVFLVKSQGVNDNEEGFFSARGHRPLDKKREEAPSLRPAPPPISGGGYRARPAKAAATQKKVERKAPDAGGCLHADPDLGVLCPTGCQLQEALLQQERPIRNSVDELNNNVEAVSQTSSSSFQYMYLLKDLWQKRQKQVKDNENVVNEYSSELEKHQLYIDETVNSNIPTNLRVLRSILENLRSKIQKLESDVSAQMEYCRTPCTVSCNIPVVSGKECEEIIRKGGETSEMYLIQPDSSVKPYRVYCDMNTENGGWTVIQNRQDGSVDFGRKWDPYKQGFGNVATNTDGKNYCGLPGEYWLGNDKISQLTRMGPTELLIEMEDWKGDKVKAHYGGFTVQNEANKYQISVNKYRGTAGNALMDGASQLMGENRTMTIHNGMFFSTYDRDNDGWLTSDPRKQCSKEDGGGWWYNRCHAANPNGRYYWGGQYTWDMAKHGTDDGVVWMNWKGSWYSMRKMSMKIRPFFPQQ
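Assay system: human fibrin DD(E). Input: DD(E) 2 µM final. Medium: Tris buffer with calcium and detergent, pH 7.8. Compound dosing: single point at 8.3 µM. Timing: 10 min plus 3 h, room temperature. Technique: fluorescence polarization of the labelled Tn7 tracer. Read-out: percent inhibition. Replicates: singlicate testing.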
Tn6 DDE FP: disrupts Tn6 cyclic peptide binding to fibrin D-Dimer-E complex. P02675. 0.21% of 370,000 active. Fibrin DD(E) TRITC-Tn6 fluorescence polarization displacement. inhibition, % at 8.3 µM;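 active means inhibition above a per-campaign cutoff: mean of compounds within control limits plus 3 SD, cut at about 15% in these data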;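 further: 0% = median of all compound wells on the plate and 100% = blocking peptide control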
Arrestin-AP2 inh: human beta-arrestin and AP2 interaction inhibition; AID 504490; FITC-arrestin peptide / GST-AP2 beads, flow cytometry; AP2 beta2 appendage carries R879A mutation; inhibition, % at 10 µM; 0.31% of 340,000 active;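 active means inhibition above a set limit, near 3 SD of compounds lacking own fluorescence, cut at about 54% in these data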;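 further: plate controls were DMSO wells for no effect and 5 µM unlabelled arrestin peptide for full effect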
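Measured by: flow cytometry, FL1 (488/535 nm); Material: AP2 appendage R879A on GSH beads; Evaluation: percent response; Timing: pre-incubation 12 min, peptide binding 1 h, room temperature; Also added: 50 nM FITC-arrestin peptide; Medium: PBS with 0.05% Tween 20 and 0.1% BSA.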
CAL PDZ FP-2: blocks peptide binding to human CAL PDZ domain | Q9HD26 | purified CAL PDZ, TMR-peptide fluorescence polarization, 1 h | inhibition, % at 20 µM | 0.02% of 330,000 active;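 active means highest replicate inhibition of at least 40%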;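 further: plate controls were DMSO neutral control wells for no effect and unlabeled competitor peptide control wells for full effect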
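Material – purified CerCALP PDZ construct · Detection – FP readout, S and P plane fluorescence · Measure – percent inhibition from loss of millipolarization · Controls – unlabelled peptide for full inhibition, DMSO wells as neutral · Probe or stimulus – TMR-labelled reporter peptide T*-PRC34 bound in PDZ groove · Times – 1 h at RT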
Numbers without * were called inactive; x = no result given; + = active, no number.

SMILES | CAL PDZ FP-1 | DDE Tn7 FP inh | Tn6 DDE FP | Arrestin-AP2 inh | CAL PDZ FP-2
O=C(Nc1ccccc1)C1=C(c2ccccc2)S(=O)(=O)CCS1(=O)=O | 34* | -1 | 0 | 1 | -1
C[C@H]1[C@@H](N(C)C)CC[C@@]23CCCN2C(=O)CCC[C@@H]13 | x | -1 | -3 | x | x
O=C(C[N+]1(CC#Cc2ccccc2)CCOCC1)c1ccccc1 | 49* | -7 | 0 | -21 | -1
CCN(CC)S(=O)(=O)c1ccc(N2CC(C(=O)NCCc3ccc(Cl)cc3)CC2=O)cc1 (stereo not given) | -4 | 3 | -6 | 4 | 0
O=C(OCc1cn(Cc2cccc(F)c2F)nn1)N1CCOCC1 | x | 11 | 6 | x | x
O=C(NC1CCCC1)c1ccc(CS(=O)(=O)c2ccc(Cl)cc2)o1 | 70* | -4 | 1 | -3 | -2
COc1ccc(CC(=O)Nc2c(C(=O)N3CCN(c4ncccn4)CC3)oc3ccccc23)cc1 | 43* | 1 | 3 | 7 | -2
CC1CCN(S(=O)(=O)c2ccc(NC(=O)Cn3nnc(-c4ccccc4)n3)cc2)CC1 | -2 | -4 | 19* | 1 | -1
Cc1n[nH]c(C)c1CCN(C)Cc1cn(C)nc1-c1ccc2c(c1)OCCO2 | 102* | -3 | 4 | 15 | 0
CC(C)[C@H](NC(=O)c1ccco1)C(=O)OCC(=O)Nc1cccc(F)c1 | 69* | 5 | 7 | -29 | -1
CCc1nnc(NC(=O)Cc2ccc(OC)c(S(=O)(=O)N3CCOCC3)c2)s1 | x | -6 | 1 | x | x
Cc1cccc(CS(=O)(=O)Cc2ccc(C(=O)O)o2)c1 | 75* | 0 | -3 | 4 | -1
Cc1ccc(Cn2cc(COC(=O)NCC(C)C)nn2)cc1 | x | -1 | 3 | x | x
O=C(COC(=O)Cc1ccc(F)cc1)NC1CCCCC1 | 34* | -5 | 4 | -9 | 0
CC(=O)N1CCN(C(=O)COc2ccc(N(C)S(=O)(=O)c3cccs3)cc2)CC1 | x | -6 | -3 | -8 | -2
CCNC(=O)OCCN1C(=O)CCC12CCC(c1ccc(Cl)cc1)CC2 (stereo not given) | x | 3 | -3 | x | x
COC(=O)C1=C(C)N(C)C(=NCc2cccc(C(F)(F)F)c2)NC1c1ccc(F)cc1 (stereo not given) | x | 3 | -8 | x | x
CC(Oc1ccc2c3c(c(=O)oc2c1)CCCC3)C(=O)NCCN1CCOCC1 (stereo not given) | -3 | -3 | 3 | 14 | -1
CCOC(=O)N(C)C[C@H]1OCc2cn(nn2)CCCC(=O)N([C@@H](C)CO)C[C@@H]1C | x | 5 | 8 | x | x
Cc1cccc(NC(=S)Nc2cccc3ccccc23)c1 | -2 | -5 | -7 | -14 | 4
C[C@H](CO)N1C[C@H](C)[C@H](CN(C)C(=O)Nc2ccc3c(c2)OCO3)OCc2cnnn2CCCC1=O | x | -6 | -1 | x | x
Fc1cccc(COc2ccccc2C(=S)N2CCCC2)c1 | 43* | 1 | -3 | -34 | x
Cc1ccc(N2CC(C(=O)Nc3ccc(N(C)C)cc3)CC2=O)cc1C (stereo not given) | 60* | -13 | 0 | 7 | 1
CCN(CC)C(=O)CC[C@H]1CC[C@]2(CCCN(C3CCCCC3)C2)O1 | x | -5 | -8 | x | x
O=C(O)c1ccccc1C(=O)Nc1ccccc1 | 0 | 4 | 8 | -4 | -1
SMILES | CAL PDZ FP-1 | DDE Tn7 FP inh | Tn6 DDE FP | Arrestin-AP2 inh | CAL PDZ FP-2
Cc1[nH]nc(NCCO)c1[N+](=O)[O-] | 31* | -3 | -2 | -7 | 5
CCCCNC(=O)C[C@H]1C[C@@]2(C(=O)OCC)CCCC3=C2N(CCC3)C1=O | x | -4 | 2 | x | x
Cc1ccc(-n2nc(C)c3c2OC(N)=C(C#N)C3c2ccc(F)cc2)cc1 (stereo not given) | x | 3 | -2 | -10 | -2
O=C(CSc1nc2c(sc3ccccc32)c(=O)n1Cc1ccccc1)NCC1CCCO1 (stereo not given) | 4 | -11 | 0 | -2 | 89*
O=C(O)c1ccc(-c2ccc(OS(=O)(=O)c3ccccc3F)cc2)cc1 | 45* | 1 | 0 | -9 | -3
S=C(Nc1cccc(Br)c1)OC1CCC12CCC(c1ccccc1)CC2 (stereo not given) | x | -3 | 1 | x | x
Cc1ccc(NC(=O)CSc2nnc3ccc(-c4ccncc4)nn23)cc1 | -5 | 5 | -1 | 4 | -2

Bioassay records as filed in PubChem BioAssay.
